System: HEK-293T
Test: Multiplex assay against HEK293T
Assay type: toxicity, cell-based
Settings: human
Procedure, shortened: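 Live cells were stained at seeding with Hoechst33342, BioTracker Green Microtubule Cytoskeleton Dye, MitoTracker Red and Annexin V Alexa Fluor 680. Following compound addition, they were imaged on a CQ1 microscope at 37°C and 5% CO2 and gated by CellPathfinder machine learning into Hoechst high-intensity objects or normal cells, with normal cells split into healthy, pyknosed or fragmented nuclei and pyknosed cells into mitotic or apoptotic. Tubulin, mitochondrial-mass and membrane-permeability phenotypes are per cents of healthy-nucleus cells.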

[1] = 12 h, 1 µM, compound concentration 1 uM, replicate 1
[2] = 12 h, 1 µM, compound concentration 1 uM, replicate 2
[3] = 12 h, 10 µM, compound concentration 10 uM, replicate 1
[4] = 12 h, 10 µM, compound concentration 10 uM, replicate 2
[5] = 24 h, 1 µM, compound concentration 1 uM, replicate 1
[6] = 24 h, 1 µM, compound concentration 1 uM, replicate 2
[7] = 24 h, 10 µM, compound concentration 10 uM, replicate 1
[8] = 24 h, 10 µM, compound concentration 10 uM, replicate 2
[9] = 48 h, 1 µM, compound concentration 1 uM, replicate 1
[10] = 48 h, 1 µM, compound concentration 1 uM, replicate 2
[11] = 48 h, 10 µM, compound concentration 10 uM, replicate 1
[12] = 48 h, 10 µM, compound concentration 10 uM, replicate 2

Question: For `O=C1[C@H](Cc2ccc(O)cc2)N2C(=O)CCN(C(=O)NCc3ccccc3)[C@H]2CN1Cc1cccc2ccccc12`, which “Population Apoptotic (%)” value [1] is on record?
Answer: 44%

Question: And the “Population Fragmented Nuclei (%)” value [1]?
Answer: 6%

Question: And the “Population Healthy Nuclei (%)” value [1]?
Answer: 80%

Question: What about the “Population Hoechst High Intensity Objects (%)” value [1] of the same molecule?
Answer: 6%

Question: What about the “Population Membrane Permeable-Phenotype (%)” value [1] of the same molecule?
Answer: 0%

Question: What about the “Population Mitochondria Different-Phenotype (%)” value [1] of the same molecule?
Answer: 54%

Question: What about the “Population Mitotic Cells (%)” value [1] of the same molecule?
Answer: 55%

Question: What about the “Population Normal (%)” value [1] of the same molecule?
Answer: 93%

Question: What about the “Population Pyknosed Nuclei (%)” value [1] of the same molecule?
Answer: 12%

Question: What about the “Population Tubulin-Different-Phenotype (%)” value [1] of the same molecule?
Answer: 46%

Question: And the “Total Cell Count” value [1]?
Answer: 374

Question: What about the “Population Apoptotic (%)” value [2] of the same molecule?
Answer: 46%

Question: What about the “Population Fragmented Nuclei (%)” value [2] of the same molecule?
Answer: 7%

Question: What about the “Population Healthy Nuclei (%)” value [2] of the same molecule?
Answer: 78%

Question: And the “Population Hoechst High Intensity Objects (%)” value [2]?
Answer: 8%

Question: And the “Population Mitochondria Different-Phenotype (%)” value [2]?
Answer: 68%

Question: What about the “Population Mitotic Cells (%)” value [2] of the same molecule?
Answer: 53%

Question: What about the “Population Normal (%)” value [2] of the same molecule?
Answer: 91%

Question: And the “Population Pyknosed Nuclei (%)” value [2]?
Answer: 13%

Question: What about the “Population Tubulin-Different-Phenotype (%)” value [2] of the same molecule?
Answer: 33%

Question: And the “Total Cell Count” value [2]?
Answer: 259

Question: And the “Population Apoptotic (%)” value [3]?
Answer: 68%

Question: What about the “Population Fragmented Nuclei (%)” value [3] of the same molecule?
Answer: 5%

Question: And the “Population Healthy Nuclei (%)” value [3]?
Answer: 74%

Question: And the “Population Hoechst High Intensity Objects (%)” value [3]?
Answer: 11%

Question: And the “Population Membrane Permeable-Phenotype (%)” value [3]?
Answer: 0%

Question: What about the “Population Mitochondria Different-Phenotype (%)” value [3] of the same molecule?
Answer: 90%

Question: What about the “Population Mitotic Cells (%)” value [3] of the same molecule?
Answer: 31%

Question: What about the “Population Normal (%)” value [3] of the same molecule?
Answer: 88%

Question: And the “Population Pyknosed Nuclei (%)” value [3]?
Answer: 20%

Question: And the “Population Tubulin-Different-Phenotype (%)” value [3]?
Answer: 76%

Question: What about the “Total Cell Count” value [3] of the same molecule?
Answer: 340

Question: What about the “Population Apoptotic (%)” value [4] of the same molecule?
Answer: 60%

Question: What about the “Population Healthy Nuclei (%)” value [4] of the same molecule?
Answer: 82%

Question: What about the “Population Hoechst High Intensity Objects (%)” value [4] of the same molecule?
Answer: 14%

Question: And the “Population Mitochondria Different-Phenotype (%)” value [4]?
Answer: 93%

Question: And the “Population Mitotic Cells (%)” value [4]?
Answer: 40%

Question: What about the “Population Normal (%)” value [4] of the same molecule?
Answer: 85%

Question: What about the “Population Pyknosed Nuclei (%)” value [4] of the same molecule?
Answer: 11%

Question: And the “Population Tubulin-Different-Phenotype (%)” value [4]?
Answer: 67%

Question: What about the “Total Cell Count” value [4] of the same molecule?
Answer: 257

Question: And the “Population Apoptotic (%)” value [5]?
Answer: 23%

Question: What about the “Population Fragmented Nuclei (%)” value [5] of the same molecule?
Answer: 7%

Question: What about the “Population Healthy Nuclei (%)” value [5] of the same molecule?
Answer: 80%

Question: What about the “Population Hoechst High Intensity Objects (%)” value [5] of the same molecule?
Answer: 7%

Question: And the “Population Membrane Permeable-Phenotype (%)” value [5]?
Answer: 0%

Question: And the “Population Mitochondria Different-Phenotype (%)” value [5]?
Answer: 49%

Question: And the “Population Mitotic Cells (%)” value [5]?
Answer: 76%

Question: And the “Population Normal (%)” value [5]?
Answer: 92%

Question: What about the “Population Pyknosed Nuclei (%)” value [5] of the same molecule?
Answer: 11%

Question: And the “Population Tubulin-Different-Phenotype (%)” value [5]?
Answer: 38%

Question: And the “Total Cell Count” value [5]?
Answer: 470

Question: And the “Population Apoptotic (%)” value [6]?
Answer: 55%

Question: And the “Population Fragmented Nuclei (%)” value [6]?
Answer: 8%

Question: And the “Population Healthy Nuclei (%)” value [6]?
Answer: 77%

Question: And the “Population Hoechst High Intensity Objects (%)” value [6]?
Answer: 8%

Question: And the “Population Mitochondria Different-Phenotype (%)” value [6]?
Answer: 47%

Question: And the “Population Mitotic Cells (%)” value [6]?
Answer: 45%

Question: What about the “Population Normal (%)” value [6] of the same molecule?
Answer: 91%

Question: What about the “Population Pyknosed Nuclei (%)” value [6] of the same molecule?
Answer: 14%

Question: And the “Population Tubulin-Different-Phenotype (%)” value [6]?
Answer: 24%

Question: And the “Total Cell Count” value [6]?
Answer: 305

Question: And the “Population Apoptotic (%)” value [7]?
Answer: 68%

Question: What about the “Population Fragmented Nuclei (%)” value [7] of the same molecule?
Answer: 7%

Question: What about the “Population Healthy Nuclei (%)” value [7] of the same molecule?
Answer: 75%

Question: And the “Population Hoechst High Intensity Objects (%)” value [7]?
Answer: 11%

Question: What about the “Population Membrane Permeable-Phenotype (%)” value [7] of the same molecule?
Answer: 0%

Question: What about the “Population Mitochondria Different-Phenotype (%)” value [7] of the same molecule?
Answer: 94%

Question: And the “Population Mitotic Cells (%)” value [7]?
Answer: 31%

Question: What about the “Population Normal (%)” value [7] of the same molecule?
Answer: 88%

Question: What about the “Population Pyknosed Nuclei (%)” value [7] of the same molecule?
Answer: 16%

Question: What about the “Population Tubulin-Different-Phenotype (%)” value [7] of the same molecule?
Answer: 65%

Question: And the “Total Cell Count” value [7]?
Answer: 278

Question: What about the “Population Apoptotic (%)” value [8] of the same molecule?
Answer: 74%

Question: What about the “Population Fragmented Nuclei (%)” value [8] of the same molecule?
Answer: 9%

Question: What about the “Population Healthy Nuclei (%)” value [8] of the same molecule?
Answer: 77%

Question: And the “Population Hoechst High Intensity Objects (%)” value [8]?
Answer: 14%

Question: What about the “Population Mitochondria Different-Phenotype (%)” value [8] of the same molecule?
Answer: 95%

Question: What about the “Population Mitotic Cells (%)” value [8] of the same molecule?
Answer: 25%

Question: What about the “Population Normal (%)” value [8] of the same molecule?
Answer: 85%

Question: What about the “Population Pyknosed Nuclei (%)” value [8] of the same molecule?
Answer: 12%

Question: And the “Population Tubulin-Different-Phenotype (%)” value [8]?
Answer: 70%

Question: What about the “Total Cell Count” value [8] of the same molecule?
Answer: 249

Question: And the “Population Apoptotic (%)” value [9]?
Answer: 30%

Question: What about the “Population Fragmented Nuclei (%)” value [9] of the same molecule?
Answer: 14%

Question: And the “Population Healthy Nuclei (%)” value [9]?
Answer: 78%

Question: And the “Population Hoechst High Intensity Objects (%)” value [9]?
Answer: 4%

Question: And the “Population Membrane Permeable-Phenotype (%)” value [9]?
Answer: 0%

Question: What about the “Population Mitochondria Different-Phenotype (%)” value [9] of the same molecule?
Answer: 34%

Question: And the “Population Mitotic Cells (%)” value [9]?
Answer: 69%

Question: What about the “Population Normal (%)” value [9] of the same molecule?
Answer: 95%

Question: What about the “Population Pyknosed Nuclei (%)” value [9] of the same molecule?
Answer: 6%

Question: And the “Population Tubulin-Different-Phenotype (%)” value [9]?
Answer: 26%

Question: What about the “Total Cell Count” value [9] of the same molecule?
Answer: 730

Question: And the “Population Apoptotic (%)” value [10]?
Answer: 50%

Question: What about the “Population Fragmented Nuclei (%)” value [10] of the same molecule?
Answer: 11%

Question: And the “Population Healthy Nuclei (%)” value [10]?
Answer: 81%

Question: And the “Population Hoechst High Intensity Objects (%)” value [10]?
Answer: 3%

Question: What about the “Population Mitochondria Different-Phenotype (%)” value [10] of the same molecule?
Answer: 29%

Question: What about the “Population Mitotic Cells (%)” value [10] of the same molecule?
Answer: 50%

Question: And the “Population Normal (%)” value [10]?
Answer: 96%

Question: What about the “Population Pyknosed Nuclei (%)” value [10] of the same molecule?
Answer: 7%

Question: What about the “Population Tubulin-Different-Phenotype (%)” value [10] of the same molecule?
Answer: 19%

Question: What about the “Total Cell Count” value [10] of the same molecule?
Answer: 472

Question: And the “Population Apoptotic (%)” value [11]?
Answer: 71%

Question: What about the “Population Fragmented Nuclei (%)” value [11] of the same molecule?
Answer: 8%

Question: What about the “Population Healthy Nuclei (%)” value [11] of the same molecule?
Answer: 79%

Question: And the “Population Hoechst High Intensity Objects (%)” value [11]?
Answer: 10%

Question: What about the “Population Membrane Permeable-Phenotype (%)” value [11] of the same molecule?
Answer: 0%

Question: What about the “Population Mitochondria Different-Phenotype (%)” value [11] of the same molecule?
Answer: 94%

Question: What about the “Population Mitotic Cells (%)” value [11] of the same molecule?
Answer: 28%

Question: What about the “Population Normal (%)” value [11] of the same molecule?
Answer: 89%

Question: And the “Population Pyknosed Nuclei (%)” value [11]?
Answer: 11%

Question: What about the “Population Tubulin-Different-Phenotype (%)” value [11] of the same molecule?
Answer: 63%

Question: What about the “Total Cell Count” value [11] of the same molecule?
Answer: 297

Question: And the “Population Apoptotic (%)” value [12]?
Answer: 57%

Question: What about the “Population Fragmented Nuclei (%)” value [12] of the same molecule?
Answer: 11%

Question: What about the “Population Healthy Nuclei (%)” value [12] of the same molecule?
Answer: 73%

Question: What about the “Population Hoechst High Intensity Objects (%)” value [12] of the same molecule?
Answer: 20%

Question: What about the “Population Mitochondria Different-Phenotype (%)” value [12] of the same molecule?
Answer: 88%

Question: And the “Population Mitotic Cells (%)” value [12]?
Answer: 42%

Question: What about the “Population Normal (%)” value [12] of the same molecule?
Answer: 79%

Question: What about the “Population Pyknosed Nuclei (%)” value [12] of the same molecule?
Answer: 14%

Question: What about the “Population Tubulin-Different-Phenotype (%)” value [12] of the same molecule?
Answer: 72%

Question: And the “Total Cell Count” value [12]?
Answer: 232

— ChEMBL document CHEMBL5058577, “EUbOPEN Chemogenomics Library 2 (Multiplex)” (2022)
